According to ChEMBL document CHEMBL1773014, “Cytotoxic pentacyclic and tetracyclic aromatic sesquiterpenes from Phomopsis archeri” (J Nat Prod, 2011):
Converted amounts (≈) assume the structure as drawn.

Legend:
[1] = system: Plasmodium falciparum; assay: Antimalarial activity against multidrug-resistant Plasmodium falciparum K1 assessed as reduction in uptake of [3H]-hypoxanthine by microculture radioisotope technique; format: functional, organism-based
Outline: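 P. falciparum K1 (multidrug-resistant) cultured by the Trager–Jensen method and tested in vitro by microculture radioisotope technique. Parasite growth read as [3H]-hypoxanthine uptake. IC50 taken as the concentration giving 50% reduction in growth. Dihydroartemisinin served as the reference standard.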

[2] = Cytotoxicity against human KKU-M213 cells by sulforhodamine B assay; format: functional, cell-based
[3] = Cytotoxicity against human KKU-M214 cells by sulforhodamine B assay; format: functional, cell-based
[4] = system: KB; assay: Cytotoxicity against human KB cells by sulforhodamine B assay; format: functional, cell-based
[5] = system: Mycobacterium tuberculosis; assay: Antimycobacterial activity against Mycobacterium tuberculosis H37Ra by microplate alamar blue assay; format: functional
[6] = Cytotoxicity against human KKU-M156 cells by sulforhodamine B assay; format: functional, cell-based
[7] = Cytotoxicity against human KKU-M139 cells by sulforhodamine B assay; format: functional, cell-based
[8] = Cytotoxicity against human KKU100 cells by sulforhodamine B assay; format: functional, cell-based

SMILES	IC50 [1]	IC50 [2]	IC50 [3]	IC50 [4]	MIC [5]	IC50 [6]	IC50 [7]	IC50 [8]
C[C@H]1[C@@H](O)O[C@@H]2O[C@@]3(C)CC[C@H]4[C@H](C)CC[C@@H]1[C@@]24OO3 [ARTENIMOL]	4.4 nM	–	–	–	–	–	–	–
Cc1c2ccncc2c(C)c2c1[nH]c1ccccc12 [ELLIPTECINE]	–	0.3 µg/mL (≈ 1.22 µM)	0.21 µg/mL (≈ 0.853 µM)	0.19 µg/mL (≈ 0.771 µM)	–	–	–	–
NNC(=O)c1ccncc1 [ISONIAZID]	–	–	–	–	0.23 µg/mL (≈ 1.68 µM)	–	–	–
CC(=O)O[C@H]1CC[C@]2(C)[C@H]3Cc4c(O)cc5c(c4O[C@@]3(C)CC[C@H]2C1(C)C)COC5=O [KAMPANOL A]	–	19.6 µg/mL (≈ 45.7 µM)	> 20 µg/mL	–	–	> 20 µg/mL	> 20 µg/mL	> 20 µg/mL
CC1(C)[C@@H](O)CC[C@]2(C)[C@H]3Cc4c(O)cc5c(c4O[C@@]3(C)CC[C@@H]12)COC5=O [PHOMOARCHERIN A]	> 20 µg/mL	16.6 µg/mL (≈ 43 µM)	> 20 µg/mL	42.1 µg/mL (≈ 109 µM)	> 200 µg/mL	> 20 µg/mL	> 20 µg/mL	> 20 µg/mL
CC1(C)C(=O)CC[C@]2(C)[C@H]3Cc4c(O)cc5c(c4O[C@@]3(C)CC[C@@H]12)COC5=O [PHOMOARCHERIN B]	0.79 µg/mL	> 20 µg/mL	5 µg/mL (≈ 13 µM)	9.4 µg/mL (≈ 24.4 µM)	50 µg/mL (≈ 130 µM)	2 µg/mL (≈ 5.2 µM)	0.1 µg/mL (≈ 0.26 µM)	8 µg/mL (≈ 20.8 µM)
Cc1cc(O)c2c(c1C=O)O[C@@]1(C)CC[C@H]3C(C)(C)C(=O)CC[C@]3(C)[C@H]1C2 [PHOMOARCHERIN C]	–	15.4 µg/mL (≈ 41.6 µM)	18.8 µg/mL (≈ 50.7 µM)	–	–	18 µg/mL (≈ 48.6 µM)	8.9 µg/mL (≈ 24 µM)	8.9 µg/mL (≈ 24 µM)
